# According to ChEMBL document CHEMBL1157456, “Unsymmetric aryl-alkyl disulfide growth inhibitors of methicillin-resistant Staphylococcus aureus and Bacillus anthracis” (Bioorg Med Chem, 2008):
# pIC50: −log10 of the molar value. Calls of active or inactive are those of the source. The rule behind the calls is not given here.
# How the values were obtained:
# Bacillus anthracis [1] = experiment: Antibacterial activity against Bacillus anthracis after 24 hrs by serial dilution method; format: functional
# Staphylococcus aureus [2] = experiment: Antibacterial activity against Staphylococcus aureus ATCC 25923 after 24 hrs by serial dilution method; format: functional; conditions: for MIC: ATCC 25923, 24 h
# Staphylococcus aureus [3] = experiment: Antibacterial activity against methicillin-resistant Staphylococcus aureus ATCC 43300 after 24 hrs by serial dilution method; format: functional; conditions: ATCC 43300, 24 h
# Staphylococcus aureus [4] = experiment: Antibacterial activity against Staphylococcus aureus ATCC 25923 assessed as inhibition zone diameter at 20 ug after 24 hrs by Kirby-Bauer test; format: functional; conditions: ATCC 25923, 24 h, read-out: IZ
# Procedure, shortened: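 Kirby-Bauer on TSA: a 0.5 McFarland saline suspension was spread as a lawn. 6 mm wells were bored and given 20 µL of 1 mg/mL compound in DMSO (20 ug). Plates ran 24 h at 37 °C. Inhibition zone diameter was averaged over 3 trials.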
# Bacillus anthracis [5] = experiment: Antibacterial activity against Bacillus anthracis assessed as inhibition zone diameter at 20 ug after 24 hrs by Kirby-Bauer test; format: functional; conditions: read-out: IZ
# Escherichia coli [6] = experiment: Antibacterial activity against Escherichia coli K12 ATCC 23590 after 24 hrs by serial dilution method; format: functional; conditions: K12, 24 h
# Escherichia coli [7] = experiment: Inhibition of purified Escherichia coli FabH at 5 uM by trichloroacetic acid precipitation assay relative to control
# Procedure, shortened: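 ecFabH (100 nM monomer) was preincubated 15 min at room temperature with 5 µM disulfide in 50 mM sodium phosphate pH 7.4. Radiolabeled 3-ketoacyl-ACP was formed from [1-14C]acetyl-CoA (40 µM) and malonyl-ACP (10 µM), the latter from a coupled S. glaucescens FabD/ACP system. Product was collected by TCA precipitation. Activity was expressed as % decrease versus a no-compound control, in duplicate.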
# [8] = molecular target: T1, Mycobacterial beta-ketoacyl-[acyl-carrier-protein] synthase III (Mycobacterium tuberculosis) (UniProt P9WNG3); experiment: Inhibition of Mycobacterium tuberculosis FabH
# T1 sequence (whole entry): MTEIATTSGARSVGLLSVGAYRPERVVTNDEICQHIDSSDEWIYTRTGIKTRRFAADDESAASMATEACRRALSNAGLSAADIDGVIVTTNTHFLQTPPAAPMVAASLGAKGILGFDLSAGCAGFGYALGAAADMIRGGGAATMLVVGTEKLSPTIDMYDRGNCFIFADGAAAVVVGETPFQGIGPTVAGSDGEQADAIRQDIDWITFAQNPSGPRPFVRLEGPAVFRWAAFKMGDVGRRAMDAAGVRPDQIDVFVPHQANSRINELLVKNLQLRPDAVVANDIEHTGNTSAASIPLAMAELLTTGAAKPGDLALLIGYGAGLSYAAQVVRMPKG
# Escherichia coli [9] = experiment: Inhibition of purified Escherichia coli FabH at 1 uM by trichloroacetic acid precipitation assay relative to control
# Procedure, shortened: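 Purified ecFabH (100 nM monomer) was preincubated 15 min at room temperature with 1 µM compound in 50 mM sodium phosphate pH 7.4, without CoA. It was then added to [1-14C]acetyl-CoA (40 µM) and malonyl-ACP (10 µM), made with S. glaucescens FabD/ACP. 3-Ketoacyl-ACP was measured by TCA precipitation, as % inhibition versus a no-inhibitor control, in duplicate.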
# [10] = Inhibition of Escherichia coli FabH
Compound,MIC (Bacillus anthracis [1]) [µg/mL],MIC (Staphylococcus aureus [2]) [µg/mL],MIC (Staphylococcus aureus [3]) [µg/mL],zone of inhibition at 20 µg/disc (Staphylococcus aureus [4]) [mm],further results
CC(C)SSc1cccc([N+](=O)[O-])c1,1,< 0.125,16,–,–
CSSc1ccc(F)c(F)c1,–,–,–,11,–
CCC(C)SSc1cccc([N+](=O)[O-])c1 (configuration not stated),8,8,32,45,zone of inhibition at 20 µg/disc (Bacillus anthracis [5]): 41 mm
CCSSc1ccc([N+](=O)[O-])cc1,0.25,1,16,–,MIC (Escherichia coli [6]): 16 µg/mL; inhibition (Escherichia coli [7]): 98%
CC(C)SSc1ccc([N+](=O)[O-])cc1,0.125,< 0.125,< 0.125,–,MIC (Escherichia coli [6]): 96 µg/mL; inhibition (Escherichia coli [7]): 98.5%
CSSc1ccccc1CO,–,–,–,14,–
CSSc1ccc(C)c(C)c1,–,–,–,10,–
CSc1ccc([N+](=O)[O-])cc1,–,–,–,–,Activity (Staphylococcus aureus [2]): inactive
CSSCc1ccc([N+](=O)[O-])cc1,32,–,–,–,Activity (Staphylococcus aureus [2]): Active
CC(C)SSc1ccccc1[N+](=O)[O-],32,16,32,31,zone of inhibition at 20 µg/disc (Bacillus anthracis [5]): 27 mm
CN[C@H](CC(C)C)C(=O)N[C@H]1C(=O)N[C@@H](CC(N)=O)C(=O)N[C@H]2C(=O)N[C@H]3C(=O)N[C@H](C(=O)N[C@H](C(=O)O)c4cc(O)cc(O)c4-c4cc3ccc4O)[C@H](O)c3ccc(c(Cl)c3)Oc3cc2cc(c3O[C@@H]2O[C@H](CO)[C@@H](O)[C@H](O)[C@H]2O[C@H]2C[C@](C)(N)[C@H](O)[C@H](C)O2)Oc2ccc(cc2Cl)[C@H]1O [VANCOMYCIN],–,0.25,–,27,–
CSSc1ccccn1,–,–,–,23,–
CCCCCCCCCCOC(=O)SSCCO,–,–,–,–,Activity [8]: Active
CCC(C)SSc1ccc([N+](=O)[O-])cc1 (configuration not stated),0.5,0.8,1,–,MIC (Escherichia coli [6]): 128 µg/mL; inhibition (Escherichia coli [7]): 96%
CSSc1cccc([N+](=O)[O-])c1,8,16,64,36,zone of inhibition at 20 µg/disc (Bacillus anthracis [5]): 43 mm
CCC(C)SN1C(=O)[C@H](OC)[C@@H]1c1ccccc1Cl (some centres not stated),–,–,–,–,inhibition (Escherichia coli [9]): 30%

Compound,MIC (Bacillus anthracis [1]) [µg/mL],MIC (Staphylococcus aureus [2]) [µg/mL],MIC (Staphylococcus aureus [3]) [µg/mL],zone of inhibition at 20 µg/disc (Staphylococcus aureus [4]) [mm],further results
CCCSSc1ccc([N+](=O)[O-])cc1,1,16,16,43,MIC (Escherichia coli [6]): 64 µg/mL; inhibition (Escherichia coli [7]): 91%
CSSc1ccc([N+](=O)[O-])cc1,1,16,32,35,MIC (Escherichia coli [6]): 16 µg/mL; inhibition (Escherichia coli [7]): 94%
CSSc1ccccc1[N+](=O)[O-],16,16,32,37,zone of inhibition at 20 µg/disc (Bacillus anthracis [5]): 31 mm
CSSCCc1ccc([N+](=O)[O-])cc1,64,–,–,–,Activity (Staphylococcus aureus [2]): Active
CSSCCNC(=O)CCNC(=O)[C@@H](O)C(C)(C)COP(=O)(O)OP(=O)(O)OC[C@H]1O[C@@H](n2cnc3c(N)ncnc32)[C@H](O)[C@@H]1OP(=O)(O)O,–,–,–,–,pIC50 [10]: 4.24
CCCCSSc1ccc([N+](=O)[O-])cc1,1,1,32,–,MIC (Escherichia coli [6]): 96 µg/mL; inhibition (Escherichia coli [7]): 93%
CCSSc1ccccc1[N+](=O)[O-],16,16,32,40,zone of inhibition at 20 µg/disc (Bacillus anthracis [5]): 35 mm
CCSSc1cccc([N+](=O)[O-])c1,8,8,64,45,zone of inhibition at 20 µg/disc (Bacillus anthracis [5]): 40 mm
CCOc1cccc(SSC)c1,–,–,–,9,–
O=C(O)c1cc([N+](=O)[O-])ccc1SSc1ccc([N+](=O)[O-])cc1C(=O)O,–,–,–,–,Activity (Staphylococcus aureus [2]): inactive
CO[C@H]1C(=O)N(SC)[C@H]1c1ccccc1Cl,–,–,–,–,inhibition (Escherichia coli [9]): 89%
CSSc1ccc(NC(C)=O)cc1,–,–,–,20,–
CCC(C)SSc1ccccc1[N+](=O)[O-] (configuration not stated),32,32,32,24,zone of inhibition at 20 µg/disc (Bacillus anthracis [5]): 23 mm
CC1(C)S[C@@H]2[C@H](NC(=O)Cc3ccccc3)C(=O)N2[C@H]1C(=O)O [PENICILLIN G],–,0.03,64,33,–
CSSc1ccc(N)cc1,–,–,–,0,–
